Measurements taken from ChEMBL document CHEMBL1781895, “Lipid-like sulfoxides and amine oxides as inhibitors of mast cell activation” (Eur J Med Chem, 2011).
pIC50: −log10 of the molar value.

What was measured:
RBL-2H3 [1] = assay: Inhibition of anti-DNP-IgE-induced degranulation in rat RBL2H3 cells assessed as beta-hexosaminidase release at 25 uM after 30 mins by fluorescence assay; assay type: functional; conditions: RBL-2H3, 0.5 h
Summary of the method: (§1)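 RBL-2H3 cells grown in 70% MEM with Earle's salts/20% RPMI 1640/10% FBS/2 mM L-glutamine, sensitised overnight with anti-DNP IgE ([…]), washed in Tyrode's buffer, preincubated 1 h at 37 °C with or without compound, then challenged with DNP-HSA for 15 min. Supernatant β-hexosaminidase read with 4-methylumbelliferyl-N-acetyl-β-D-glucosaminide (2.5 mM, citrate, 30 min, 37 °C), fluorescence 365/440 nm; duplicate aliquots.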

[2] = Cytotoxicity at rat RBL2H3 cells assessed as maximum tolerated concentration by lactate dehydrogenase release assay; assay type: cell-based; conditions: RBL-2H3 cells, read-out: Activity
RBL-2H3 [3] = assay: Inhibition of anti-DNP-IgE-induced degranulation in rat RBL2H3 cells assessed as beta-hexosaminidase release after 30 mins by fluorescence assay; assay type: functional, cell-based; conditions: RBL-2H3, 0.5 h; summary of the method: as §1

pIC50 (RBL-2H3 [3])	SMILES	inhibition at 25 µM (RBL-2H3 [1]) [%]	MNTC [2] [µM]
–	CCCCCCCCCCCC[N+](C)(C)[O-]	40	–
–	CCCCCCCCCCCCCCCCCCCCc1ccc(S(N)(=O)=O)cc1	12	–
–	CCCCCCCCCCCC[S+]([O-])C1CCCCC1OC(C)=O (configuration not stated)	73	100
–	CCCCCCCCCCCC[S+]([O-])CC[S+]([O-])CC (configuration not stated)	51	100
4.97	CCCCCCCCCCCCC1[S+]([O-])CCC[S+]1[O-] (configuration not stated)	80	100
–	CCCCCCCCCCCC[S+]([O-])c1ccccc1[S+](C)[O-] (configuration not stated)	72	100
–	CCCCCCCCCCCC[S+]([O-])c1ccccc1O (configuration not stated)	30	100
4.97	CCCCCCCCCCCCCC[N+](C)(C)[O-]	95	100
–	CCCCCCCCCCCCCCCCC(C(=O)O)C(O)(CC(=O)O)C(=O)O (configuration not stated)	36	–
–	CCCCCCCCCCCC[S+]([O-])[C@@H]1CCCC[C@H]1O (relative stereo)	69	100
–	CCCCCCCCCCCCCCCC(=O)OC[C@H](O)[C@H]1OC(=O)C(O)=C1O [ASCORBYL PALMITATE]	38	–
–	CCCCCCCCCCCC[S+](C)[O-] (configuration not stated) [DODECYL METHYL SULFOXIDE]	66	100
